Experimental data taken from ChEMBL document CHEMBL3045523, “The limonoids and their antitobacco mosaic virus (TMV) activities from Munronia unifoliolata Oliv” (J Agric Food Chem, 2012).
Values after ≈ are worked out from the molar mass of the structure shown.

Experiments:
[1] = tested on: Tobacco mosaic virus; assay: Inhibition of Tobacco mosaic virus (TMV) infection in Nicotiana glutinosa assessed as infection inhibition rate at 30 ug/ml after 3 to 4 days by half-leaf method; assay type: functional
In short: (§1)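 Half-leaf protective assay on Nicotiana glutinosa local-lesion host at the 4–5 leaf stage. TMV U1, purified and diluted to 30 μg/mL in 0.01 M PBS, was mixed with compound solution (DMSO stock diluted in water) for 30 min. The mix was rubbed onto the left leaf half, with virus plus DMSO on the right half. Local lesions were counted 3–4 days later; three repetitions.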

[2] = tested on: Tobacco mosaic virus; assay: Inhibition of Tobacco mosaic virus (TMV) infection in Nicotiana glutinosa at 200 ug/ml after 3 to 4 days by half-leaf method; assay type: functional
In short: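 Curative half-leaf test on N. glutinosa. Leaves were mechanically inoculated with purified TMV U1 (30 μg/mL). After 2 h, compound (DMSO stock in water) was applied to the left half and DMSO to the right half. Lesions were counted after 3–4 days. Values are mean ± SD, n = 3.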

[3] = tested on: Tobacco mosaic virus; assay: Inhibition of Tobacco mosaic virus (TMV) infection in Nicotiana glutinosa assessed as infection inhibition rate at 15 ug/ml after 3 to 4 days by half-leaf method; assay type: functional; in short: as §1
[4] = tested on: Tobacco mosaic virus; assay: Inhibition of Tobacco mosaic virus (TMV) infection in Nicotiana glutinosa assessed as infection inhibition rate at 20 ug/ml after 3 to 4 days by half-leaf method; assay type: functional; in short: as §1
[5] = tested on: Tobacco mosaic virus; assay: Inhibition of Tobacco mosaic virus (TMV) infection in Nicotiana glutinosa after 3 to 4 days by half-leaf method; assay type: functional, organism-based; in short: as §1
[6] = tested on: Tobacco mosaic virus; assay: Inhibition of Tobacco mosaic virus (TMV) infection in Nicotiana glutinosa assessed as infection inhibition rate at 5 ug/ml after 3 to 4 days by half-leaf method; assay type: functional; in short: as §1
[7] = tested on: Tobacco mosaic virus; assay: Inhibition of Tobacco mosaic virus (TMV) infection in Nicotiana tabacum cv. K326 at 30 ug/ml by DAS-ELISA method; assay type: functional
In short: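 Leaf-disk test in N. tabacum cv. K326. Leaves were inoculated with TMV (30 μg/mL), and 1 cm disks were cut after 72 h. Disks were floated on compound, DMSO (negative) or mock solutions at 28 °C for 48 h. Virus in disks was measured by DAS-ELISA at OD405 against a TMV standard curve (0.23–3.75 μg/mL). Inhibition = (1 − treated/negative-control TMV) × 100%.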

[8] = tested on: Tobacco mosaic virus; assay: Inhibition of Tobacco mosaic virus (TMV) infection in Nicotiana glutinosa assessed as infection inhibition rate at 10 ug/ml after 3 to 4 days by half-leaf method; assay type: functional; in short: as §1
[9] = tested on: Tobacco mosaic virus; assay: Inhibition of Tobacco mosaic virus (TMV) infection in Nicotiana glutinosa assessed as infection inhibition rate at 25 ug/ml after 3 to 4 days by half-leaf method; assay type: functional; in short: as §1

Row | SMILES | inhibition at 30 µg/mL [1] [%] | inhibition at 200 µg/mL [2] [%] | inhibition at 15 µg/mL [3] [%] | inhibition at 20 µg/mL [4] [%] | IC50 [5] [µg/mL] | inhibition at 5 µg/mL [6] [%] | inhibition at 30 µg/mL [7] [%] | inhibition at 10 µg/mL [8] [%] | inhibition at 25 µg/mL [9] [%]
1 | CC(=O)O[C@H]1C[C@H]2[C@](C)(C3=CC[C@@H](c4ccoc4)[C@@]31C)[C@H](OC(C)=O)C[C@H]1C(C)(C)OC(=O)C[C@H](OC(C)=O)[C@@]12C [MUNRONOID L] | 47.7 | 34.6 | 25.7 | 35.8 | 34.6 (≈ 60.6 µM) | 4.4 | 54.4 | 15.3 | 43.9
2 | CC(=O)O[C@H]1C[C@H]2[C@](C)(C3=CC[C@@H](c4ccoc4)[C@@]31C)[C@H](OC(=O)C=C(C)C)C[C@H]1C(C)(C)OC(=O)C[C@H](OC(C)=O)[C@@]12C [MUNRONOID M] | 45.4 | 29.3 | 22.6 | 33.5 | 37 (≈ 60.6 µM) | – | 45.7 | 11.5 | 42.9
3 | C=C1[C@@H]([C@@]2(C)C=CC(=O)OC(C)(C)[C@@H]2CC(=O)OC)[C@@H](OC(C)=O)[C@H](OC(C)=O)[C@@]2(C)[C@@H](c3ccoc3)C[C@H]3O[C@]132 [NYMANIA] | 58 | 39.2 | 29.8 | 40.2 | 22.3 (≈ 39.1 µM) | 8.3 | 55.4 | 19.6 | 49.8
4 | C=C1[C@@H]([C@@]2(C)C=CC(=O)OC(C)(C)[C@@H]2CC(=O)OC)[C@@H](OC(C)=O)[C@H](OC(C)=O)[C@@]2(C)[C@H](C3=CC(=O)OC3)C[C@H]3O[C@]132 [MUNRONOID O] | 64.2 | 50.2 | 33.4 | 42.8 | 22.2 (≈ 37.8 µM) | 11.2 | 64.2 | 24.6 | 51.4
5 | C=C1[C@@H]([C@@]2(C)C=CC(=O)O[C@](C)(COC(C)=O)[C@@H]2CC(=O)OC)[C@@H](OC=O)[C@H](OC(=O)[C@H](O)[C@H](C)CC)[C@@]2(C)[C@@H](c3ccoc3)C[C@H]3O[C@]132 [MOMBASOL] | 25.9 | 27.7 | – | – | – | – | 39.3 | – | –
6 | CC(=O)O[C@H]1C[C@@H](OC(C)=O)[C@@]2(C)CO[C@H]3[C@@H](O)[C@@]4(C)C5=CC[C@@H](c6ccoc6)[C@]5(C)CC[C@@H]4[C@]1(C)[C@@H]32 [DIACETYLVILASININ] | 14.6 | 17.2 | – | – | – | – | – | – | –
7 | CCC(C)C(O)C(=O)O[C@H]1C[C@H]2[C@](C)(C3=CC[C@@H](c4ccoc4)[C@@]31C)[C@H](OC(C)=O)C[C@H]1C(C)(C)OC(=O)C[C@H](OC(C)=O)[C@@]12C (stereo partly specified) [MUNRONOID K] | 51.9 | 55.6 | 28.6 | 38.7 | 28.3 (≈ 44 µM) | 6.5 | 67.2 | 18.7 | 45.7
8 | CNCC(=O)N[C@@H](CO)C(=O)N[C@H]1[C@H](O)[C@@H](O)[C@H](n2ccc(N)nc2=O)O[C@@H]1C(N)=O [NINGNANMYCIN] | 42.6 | 42.1 | 30.3 | 32.1 | 52.1 (≈ 117 µM) | – | 56.5 | 25 | 38.3
9 | C/C=C(\C)C(=O)O[C@H]1C[C@@H](OC(C)=O)[C@@]2(C)CO[C@H]3[C@@H](O)[C@@]4(C)C5=C[C@@H](O)[C@@H](c6ccoc6)[C@]5(C)[C@@H](OC)C[C@@H]4[C@]1(C)[C@@H]32 [MUNRONOID N] | 52 | 24.5 | 26.4 | 37.9 | 27.9 (≈ 46.6 µM) | 8.3 | 30.2 | 16.5 | 44.6
